The chains are these.
B1: tRNA (parent)
chain: GUUCCGUUGGCGUAAUGGUAACGCGUCUCCCUCCUAAGGAGAAGACUGCGGGUUCGAGUCCCGUACGGAACG

The data set covers variants of B1. Briefly: yeast fitness, log relative to wild type (ln ratio); higher = fitter; tRNA-Arg(CCU), competitive growth, 37 C, 1 M NaCl. A digest of the protocol:
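Fitness is the natural log of a genotype's generation count divided by that of the wild type. A combinatorial library of tRNA-Arg(CCU) variants sat on a HIS3 centromeric plasmid in BY4742 lacking the chromosomal gene, from two independent transformations. Pools grew 4 generations in SC-HIS at 30 °C, then ~6.5 generations (~26.5 h) in SC-HIS 1M NaCl at 37 °C, with three outputs per input. Generations came from OD-scaled log2 output/input frequency, inverse-variance weighted across replicates, with variants counted by 125 bp paired-end Illumina sequencing.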
Consider U2G G6U C27U C46U C66U A69G A70U C71U, for which the “yeast fitness (ln)” value is -0.336. Next, G6A C27U A43C C71U: -0.184.

Regarding G6U C27U A43C C66A A70U C71U, the “yeast fitness (ln)” value was -0.477. Next, G6U C27U C46U C66U A69G C71U: -0.543; G1A G6U A43C A69G A70G C71U: -0.398. Next, U2G C46U C66A A69G A70G: -0.0404; G1A U2G A69G A70G C71U: -0.438.

Turning to G1A U2C G6U C27U A43C C46U C66U A70U, the “yeast fitness (ln)” value was -0.243. Under G1A G6U C66U A70G stands -0.199. Next, G1A U2G G6A C46U C66U A69G A70U: -0.383; G1A U2G G6U C27U A70G C71U: -0.326.

In the case of U2G G6A C27U A43C C66A, the “yeast fitness (ln)” value is -0.237. Next, G1A U2G G6U C27U A43C A69G A70G: -0.326; U2G C27U C66A A70U C71U: -0.195. Take G1A U2G C46U C66U C71U: the “yeast fitness (ln)” value was -0.117. Next, G1A U2C G6U C66A A70U C71U: -0.16; U2C G6U C27U C46U A70G C71U: -0.359. Under U2G G6A A69G C71U stands -0.113; under U2G G6A A69G A70G C71U, -0.181; under U2C C27U C46U A69G A70G, -0.0283. Next, G1A U2G A43C C66U A70U C71U: -0.333; G1A U2C C27U C46U A70G C71U: -0.0196. In the case of G1A U2G G6U C46U C66U A70U, the “yeast fitness (ln)” value was -0.184. Under G1A U2G G6A C27U A43C A70G stands -0.381; under U2C G6U C27U C46U C66U A69G A70G C71U, -0.493; under G1A G6A C27U A43C C66U A70U C71U, -0.381.

Turning to U2G G6A A70U, the “yeast fitness (ln)” value was -0.0249. Under G1A G6U A43C C66U A70G C71U stands -0.424; under U2G G6A C66U A69G C71U, -0.217; under G1A U2G G6U C27U C46U A69G A70G, -0.474. With U2C C27U A43C A70G C71U, the “yeast fitness (ln)” value is -0.0236. Under G1A G6U C27U A43C C46U C66U A69G A70G C71U stands -0.501; under U2G C27U C46U C66A A70U C71U, -0.134; under C27U C66U A70U, -0.0893. Turning to G1A U2C G6A C66A A70G C71U, the “yeast fitness (ln)” value is -0.127.

Regarding G1A U2G C27U A43C A70U, the “yeast fitness (ln)” value is -0.154. Next, G1A U2G G6A C46U A69G A70G: -0.251; A43C A70G: -0.022. Turning to U2C G6A A43C C46U C66U A70G, the “yeast fitness (ln)” value is -0.0107. With G1A U2G C27U A43C C46U C66A A69G C71U, the “yeast fitness (ln)” value is -0.315.

For G1A G6U C27U C46U C66A A70G, the “yeast fitness (ln)” value was -0.233.

Turning to U2G G6U C27U A43C C46U C66U A70G C71U, the “yeast fitness (ln)” value was -0.315. Under G1A U2G G6U C27U A43C C66U A70G C71U stands -0.346; under C27U C66A, -0.0595.

U2G C27U A43C C46U A70G: the “yeast fitness (ln)” value is -0.227. For the variant U2C A43C C66A A69G A70G, the “yeast fitness (ln)” value was -0.186. U2G A43C C46U C66A A70U: the “yeast fitness (ln)” value is -0.0637. Turning to G1A U2G C46U C66A A70G C71U, the “yeast fitness (ln)” value was -0.198. Next, G1A U2C G6A C27U C46U C71U: -0.157; U2C A43C C46U C66U: -0.0687; G1A U2G G6A C46U A69G A70G C71U: -0.162.

Turning to U2G C27U A43C, the “yeast fitness (ln)” value is -0.0611. Turning to U2G G6A C46U C66A A69G A70U, the “yeast fitness (ln)” value was -0.0517. Under G1A U2C C46U A69G A70U stands -0.016; under G1A G6A C27U A43C C46U A70U C71U, -0.263. Next, U2C G6A C27U A43C C46U C66U A69G A70U: -0.173; G1A A43C A69G A70U C71U: -0.366. Under G1A U2G A43C C66A C71U stands -0.228; under U2G C27U A70G, -0.136. Take G1A U2G G6U C27U A43C C66U A69G A70G C71U: the “yeast fitness (ln)” value is -0.491.

For G1A G6A C66U A70G, the “yeast fitness (ln)” value is -0.184. Next, G1A G6A C46U C66U A70G C71U: -0.0284. Next, U2G G6A C27U A43C C46U C66U A69G A70G: -0.23; U2G G6A C27U A43C C46U A69G A70G C71U: -0.297; G6U A43C C66A: -0.0198.

As for G1A U2G G6U C46U A69G A70U C71U, the “yeast fitness (ln)” value was -0.279. Next, G1A U2G G6A C27U A43C C66U A70U C71U: -0.536. Under G1A C27U A69G stands -0.295; under G6U C27U A43C C66A A70G, -0.293; under U2C C27U A43C C66U A69G A70U, -0.439. Under U2G C27U A43C C66A A69G C71U stands -0.355.

Take U2G G6U A43C C66U A70U C71U: the “yeast fitness (ln)” value was -0.464. Next, G1A U2G G6U A43C C66U A69G C71U: -0.437; G1A C27U A43C C71U: -0.0801; G6U A43C C46U: -0.193. Under G1A U2C C27U C46U A69G A70U stands -0.0465; under U2C G6U C27U C66U A69G A70U C71U, -0.566; under G1A A43C C66A A70U, -0.129. Next, G1A U2G G6U C27U A43C C46U A70U: -0.341.

Regarding G1A U2G G6U A69G C71U, the “yeast fitness (ln)” value is -0.224. For G1A C27U C46U A69G A70U C71U, the “yeast fitness (ln)” value was -0.301. For the variant G1A U2C G6A A43C C46U A70U C71U, the “yeast fitness (ln)” value was -0.0375. Under U2C G6U C27U C66A C71U stands -0.15; under G1A U2G A43C C46U C66A C71U, -0.138.

The record behind these values is the RNAGym collection of RNA variant scans (doi:10.1038/s41586-018-0170-7).
